“And” between values parts separate entries of the source, which are not always exact repeats. Identical values can stand only once.
Tested on: HEK-293T
Assay: Multiplex assay against HEK293T;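 as to Population Tubulin-Different-Phenotype (%): share of the cells with healthy nuclei that show this phenotype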
Format: toxicity, cell-based
Conditions: human
In short: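 With compound added, live cells were imaged on a CQ1 microscope at 37°C and 5% CO2; staining with Hoechst33342, BioTracker Green Microtubule Cytoskeleton Dye, MitoTracker Red and Annexin V Alexa Fluor 680 had been done at seeding. The CellPathfinder machine-learning gating scheme split cells into Hoechst high-intensity objects or normal cells, normal cells into healthy, pyknosed or fragmented nuclei, and pyknosed cells into mitotic or apoptotic. The tubulin, mitochondrial-mass and membrane-permeability phenotypes are per cents of healthy-nucleus cells.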

[1] = 12 h, 1 µM, compound concentration 1 uM, replicate 1
[2] = 12 h, 1 µM, compound concentration 1 uM, replicate 2
[3] = 12 h, 10 µM, compound concentration 10 uM, replicate 1
[4] = 12 h, 10 µM, compound concentration 10 uM, replicate 2
[5] = 24 h, 1 µM, compound concentration 1 uM, replicate 1
[6] = 24 h, 1 µM, compound concentration 1 uM, replicate 2
[7] = 24 h, 10 µM, compound concentration 10 uM, replicate 1
[8] = 24 h, 10 µM, compound concentration 10 uM, replicate 2
[9] = 48 h, 1 µM, compound concentration 1 uM, replicate 1
[10] = 48 h, 1 µM, compound concentration 1 uM, replicate 2
[11] = 48 h, 10 µM, compound concentration 10 uM, replicate 1
[12] = 48 h, 10 µM, compound concentration 10 uM, replicate 2

SMILES: CS(=O)(=O)N1CCCC(NC(=O)[C@H](CCC2CCCCC2)NC(=O)c2ccc(CNc3ncnc4c3nnn4-c3ccccc3)cc2)C1 (some centres not stated) [SR-301]
- Population Apoptotic (%) [1]: 26% and 51% and 37%
- Population Fragmented Nuclei (%) [1]: 13% and 14% and 15%
- Population Healthy Nuclei (%) [1]: 22% and 17% and 20%
- Population Hoechst High Intensity Objects (%) [1]: 13% and 14%
- Population Membrane Permeable-Phenotype (%) [1]: 8% and 3%
- Population Mitochondria Different-Phenotype (%) [1]: 85% and 84%
- Population Mitotic Cells (%) [1]: 73% and 48% and 62%
- Population Normal (%) [1]: 86% and 85%
- Population Pyknosed Nuclei (%) [1]: 64% and 67%
- Population Tubulin-Different-Phenotype (%) [1]: 46% and 57% and 55%
- Total Cell Count [1]: 584 and 339 and 397
- Population Apoptotic (%) [2]: 20% and 16% and 18%
- Population Fragmented Nuclei (%) [2]: 5% and 8% and 4%
- Population Healthy Nuclei (%) [2]: 41% and 36% and 50%
- Population Membrane Permeable-Phenotype (%) [2]: 4% and 1% and 5%
- Population Mitochondria Different-Phenotype (%) [2]: 41% and 30%
- Population Mitotic Cells (%) [2]: 79% and 83% and 81%
- Population Normal (%) [2]: 94% and 98% and 96%
- Population Pyknosed Nuclei (%) [2]: 53% and 55% and 45%
- Population Tubulin-Different-Phenotype (%) [2]: 43% and 26% and 29%
- Total Cell Count [2]: 247 and 189 and 243
- Population Apoptotic (%) [3]: 68% and 73%
- Population Fragmented Nuclei (%) [3]: 20% and 14% and 21%
- Population Healthy Nuclei (%) [3]: 6% and 12% and 9%
- Population Hoechst High Intensity Objects (%) [3]: 17%
- Population Membrane Permeable-Phenotype (%) [3]: 10%
- Population Mitochondria Different-Phenotype (%) [3]: 76% and 85% and 86%
- Population Mitotic Cells (%) [3]: 31% and 26%
- Population Normal (%) [3]: 82%
- Population Pyknosed Nuclei (%) [3]: 73% and 68%
- Population Tubulin-Different-Phenotype (%) [3]: 71% and 66%
- Total Cell Count [3]: 404 and 541 and 467
- Population Apoptotic (%) [4]: 51% and 84% and 91%
- Population Fragmented Nuclei (%) [4]: 9% and 13% and 19%
- Population Healthy Nuclei (%) [4]: 28% and 26% and 20%
- Population Hoechst High Intensity Objects (%) [4]: 8% and 13% and 20%
- Population Mitochondria Different-Phenotype (%) [4]: 43% and 78% and 82%
- Population Normal (%) [4]: 92% and 86% and 79%
- Population Pyknosed Nuclei (%) [4]: 61% and 60%
- Population Tubulin-Different-Phenotype (%) [4]: 43% and 40% and 57%
- Total Cell Count [4]: 225 and 185 and 216
- Population Apoptotic (%) [5]: 26% and 40% and 55%
- Population Fragmented Nuclei (%) [5]: 18% and 19%
- Population Healthy Nuclei (%) [5]: 19% and 18% and 14%
- Population Hoechst High Intensity Objects (%) [5]: 19% and 18% and 16%
- Population Membrane Permeable-Phenotype (%) [5]: 6% and 5% and 2%
- Population Mitochondria Different-Phenotype (%) [5]: 72% and 77% and 78%
- Population Mitotic Cells (%) [5]: 73% and 60% and 44%
- Population Normal (%) [5]: 80% and 81% and 83%
- Population Pyknosed Nuclei (%) [5]: 61% and 62% and 66%
- Population Tubulin-Different-Phenotype (%) [5]: 48% and 57% and 65%
- Total Cell Count [5]: 594 and 385 and 349
- Population Apoptotic (%) [6]: 29% and 24%
- Population Fragmented Nuclei (%) [6]: 3% and 2% and 6%
- Population Healthy Nuclei (%) [6]: 64% and 67% and 57%
- Population Hoechst High Intensity Objects (%) [6]: 3% and 2%
- Population Membrane Permeable-Phenotype (%) [6]: 3% and 4%
- Population Mitochondria Different-Phenotype (%) [6]: 41% and 43% and 33%
- Population Mitotic Cells (%) [6]: 70% and 75%
- Population Normal (%) [6]: 96% and 97%
- Population Pyknosed Nuclei (%) [6]: 32% and 30% and 36%
- Population Tubulin-Different-Phenotype (%) [6]: 52% and 36% and 34%
- Total Cell Count [6]: 298 and 240 and 293
- Population Apoptotic (%) [7]: 81% and 77% and 85%
- Population Fragmented Nuclei (%) [7]: 28% and 20% and 26%
- Population Healthy Nuclei (%) [7]: 3% and 5%
- Population Hoechst High Intensity Objects (%) [7]: 19% and 18% and 20%
- Population Membrane Permeable-Phenotype (%) [7]: 8% and 9% and 0%
- Population Mitochondria Different-Phenotype (%) [7]: 58% and 77% and 81%
- Population Mitotic Cells (%) [7]: 18% and 22% and 14%
- Population Normal (%) [7]: 80% and 81% and 79%
- Population Pyknosed Nuclei (%) [7]: 68% and 74% and 69%
- Population Tubulin-Different-Phenotype (%) [7]: 33% and 54%
- Total Cell Count [7]: 495 and 531 and 410
- Population Apoptotic (%) [8]: 96% and 55% and 93%
- Population Fragmented Nuclei (%) [8]: 15% and 11%
- Population Healthy Nuclei (%) [8]: 36% and 42% and 39%
- Population Hoechst High Intensity Objects (%) [8]: 17% and 10% and 14%
- Population Membrane Permeable-Phenotype (%) [8]: 7% and 5% and 11%
- Population Mitochondria Different-Phenotype (%) [8]: 95% and 51% and 90%
- Population Normal (%) [8]: 82% and 89% and 85%
- Population Pyknosed Nuclei (%) [8]: 48% and 45%
- Population Tubulin-Different-Phenotype (%) [8]: 46% and 47% and 74%
- Total Cell Count [8]: 210 and 253 and 187
- Population Apoptotic (%) [9]: 23% and 35% and 54%
- Population Fragmented Nuclei (%) [9]: 21% and 28% and 19%
- Population Healthy Nuclei (%) [9]: 17% and 11% and 15%
- Population Hoechst High Intensity Objects (%) [9]: 22% and 24%
- Population Membrane Permeable-Phenotype (%) [9]: 4% and 5%
- Population Mitochondria Different-Phenotype (%) [9]: 54% and 70% and 71%
- Population Mitotic Cells (%) [9]: 77% and 64% and 45%
- Population Normal (%) [9]: 77% and 75%
- Population Pyknosed Nuclei (%) [9]: 60% and 64%
- Population Tubulin-Different-Phenotype (%) [9]: 39% and 52%
- Total Cell Count [9]: 604 and 398 and 345
- Population Apoptotic (%) [10]: 20% and 12%
- Population Fragmented Nuclei (%) [10]: 4% and 3%
- Population Healthy Nuclei (%) [10]: 82% and 80% and 81%
- Population Hoechst High Intensity Objects (%) [10]: 4% and 3%
- Population Membrane Permeable-Phenotype (%) [10]: 3% and 1%
- Population Mitochondria Different-Phenotype (%) [10]: 17% and 20% and 18%
- Population Mitotic Cells (%) [10]: 76% and 79% and 87%
- Population Normal (%) [10]: 95% and 96%
- Population Pyknosed Nuclei (%) [10]: 12% and 15%
- Population Tubulin-Different-Phenotype (%) [10]: 41% and 35% and 33%
- Total Cell Count [10]: 527 and 453 and 385
- Population Apoptotic (%) [11]: 90% and 84% and 81%
- Population Fragmented Nuclei (%) [11]: 37% and 29% and 32%
- Population Healthy Nuclei (%) [11]: 2% and 3%
- Population Hoechst High Intensity Objects (%) [11]: 22% and 20% and 23%
- Population Membrane Permeable-Phenotype (%) [11]: 14% and 11%
- Population Mitochondria Different-Phenotype (%) [11]: 71% and 57% and 77%
- Population Mitotic Cells (%) [11]: 9% and 15% and 18%
- Population Normal (%) [11]: 77% and 79% and 76%
- Population Pyknosed Nuclei (%) [11]: 60% and 67% and 64%
- Population Tubulin-Different-Phenotype (%) [11]: 28% and 64% and 55%
- Total Cell Count [11]: 401 and 536 and 484
- Population Apoptotic (%) [12]: 92% and 82% and 60%
- Population Fragmented Nuclei (%) [12]: 15% and 17% and 12%
- Population Healthy Nuclei (%) [12]: 52% and 54% and 64%
- Population Hoechst High Intensity Objects (%) [12]: 16% and 12% and 11%
- Population Membrane Permeable-Phenotype (%) [12]: 4% and 6%
- Population Mitochondria Different-Phenotype (%) [12]: 95% and 91% and 32%
- Population Normal (%) [12]: 83% and 87% and 88%
- Population Pyknosed Nuclei (%) [12]: 32% and 27% and 23%
- Population Tubulin-Different-Phenotype (%) [12]: 46% and 86% and 45%
- Total Cell Count [12]: 209 and 191 and 306
